# Measured values as given in paper PMC12391519 (Scientific Reports, 2025).
# Tests used:
# [1] = Total serum TEIC trough concentration by HPLC in patients on TEIC therapy; assay type: in vivo, human
# In short: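 Trough serum was drawn before dosing (days 3–4 of loading, day 7 onward of maintenance), centrifuged 1,800 g for 15 min at 25 °C and stored at –30 °C. It got primidone internal standard, acetonitrile deproteinisation and 0.1 M HCl/chloroform cleanup. HPLC-UV ran at 215 nm on a C18 column at 35 °C with a 10 mM phosphate pH 3.0/acetonitrile gradient at 1.0 mL/min. Calibrators were in commercial human serum; groups were compared by Mann–Whitney U.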
# [2] = Free serum TEIC trough concentration by ultrafiltration followed by HPLC; assay type: in vivo, human
# In short: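 Trough serum (1 mL) was ultrafiltered through a 30 kDa cutoff filter. The filtrate got primidone internal standard, acetonitrile deproteinisation and 0.1 M HCl/chloroform cleanup, then C18 HPLC-UV at 215 nm; calibrators were in ultrafiltered human serum. Response was […] CRP decrease plus ≥0.3 °C fever reduction for two consecutive days within 96 h. Adverse events were renal or hepatic dysfunction. Groups were compared by Mann–Whitney U.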
# [3] = system: serum albumin; assay: Free TEIC percentage; assay type: in vitro ADME, human; settings: patient serum, HPLC-UV
# In short: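 Free percentage is free/total trough TEIC, both measured by HPLC-UV at 215 nm; free drug was taken after 30 kDa ultrafiltration of serum. Samples were drawn before dosing on days 3–4 (loading: five doses, median 13 mg/kg every 12 h) or from day 7 (maintenance: median 7.8 mg/kg once daily). Relation to albumin was assessed by Spearman rank correlation.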
# [4] = Adverse events during TEIC therapy; assay type: in vivo, human; settings: ROC analysis, n = 41
# In short: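 Renal dysfunction was a serum creatinine rise of ≥0.3 mg/dL within 48 h, or ≥1.5-times baseline within seven days, of TEIC administration. Hepatic dysfunction was AST or ALT outside the normal limit of ≤30 IU/L (CTCAE v5.0). ROC analysis used measured free trough TEIC (ultrafiltration, HPLC-UV). The cutoff was the point where sensitivity and specificity, plotted against free concentration, gave the best result.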
# [5] = system: albumin; settings: cited from earlier work
# [6] = cited from earlier work
substance,measurement,setting,value
Teicoplanin,"Trough total concentration, loading dose period, median","[1]; loading dose period (days 3–4, median dose 13 mg/kg every 12 h), serum, HPLC-UV",24.3 µg/mL
same,"Trough total concentration, maintenance dose period, median","[1]; maintenance dose period (day 7 onward, median dose 7.8 mg/kg once daily), serum, HPLC-UV",26.2 µg/mL
same,"Total serum TEIC concentration, patients with adverse events, median",[1]; n = 7,36.1 µg/mL
same,"Total serum TEIC concentration, patients without effective response, median",[1]; n = 7,21.1 µg/mL
same,"Total serum TEIC concentration, patients with effective response, median",[1]; n = 17,24.8 µg/mL
same,"Total serum TEIC concentration, patients without adverse events, median",[1]; n = 34,30.1 µg/mL
same,"Free serum TEIC concentration, single patient with adverse events","[2]; another patient, total serum TEIC < 40 μg/mL, adverse events noted",6.31 µg/mL
same,"Trough free concentration, loading dose period, median","[2]; loading dose period, ultrafiltration 30 kDa, HPLC-UV, median",1.50 µg/mL
same,"Trough free concentration, maintenance dose period, median","[2]; maintenance dose period, ultrafiltration 30 kDa, HPLC-UV, median",1.65 µg/mL
same,"Free serum TEIC concentration, patients with adverse events, median","[2]; n = 7, median",2.60 µg/mL
same,"Free serum TEIC concentration, patients without effective response, median","[2]; n = 7, median",1.26 µg/mL
same,"Free serum TEIC concentration, patients with effective response, median","[2]; n = 17, median",1.50 µg/mL
same,"Free serum TEIC concentration, patients without adverse events, median","[2]; n = 34, median",1.35 µg/mL
same,"Free serum TEIC concentration, single patient with efficacy","[2]; one of the 17 patients who showed efficacy, total serum TEIC < 15 µg/mL",1.67 µg/mL
same,"Free serum TEIC concentration, single patient with high total concentration","[2]; one patient, total serum TEIC > 40 μg/mL",1.78 µg/mL
same,"Free teicoplanin percentage, median","[3]; all samples, ultrafiltration 30 kDa, free/total",6.3%
same,"Free teicoplanin percentage, loading dose period, median","[3]; loading dose period, ultrafiltration",6.2%
same,"Free teicoplanin percentage, maintenance dose period, median","[3]; maintenance dose period, ultrafiltration",6.3%
same,Cutoff value of free serum TEIC concentration for occurrence of adverse events,[4],2.07 µg/mL
same,nKa (binding sites per albumin molecule × association constant),[5]; analysis of Yano et al.,1.78 (g/dL)^−1
same,Protein-binding rate used by Byrne et al.,[5],90–95%
same,Protein-binding rate,"[5]; in humans, serum albumin",≥ 90%
same,Cutoff of mean free serum TEIC concentration associated with renal dysfunction,[6]; Sugiyama et al.,4.2 µg/mL
same,Effective total serum TEIC trough concentrations in clinical settings,[6],15 to 40 µg/mL
same,"Effective total serum TEIC trough concentrations, complicated infections",[6],20 to 40 µg/mL
same,"Effective total serum TEIC trough concentrations, uncomplicated infections",[6],15 to 30 µg/mL
same,TEIC concentration causing renal dysfunction,[6],> 60 µg/mL
